Screening results deposited in PubChem by several laboratories.
In the library only some 4% were active in any assay of this set; here they are far more common.
SENP1 FRET inh = SENP1 (human) catalytic domain inhibition. recombinant SENP1 catalytic domain, CyPet-SUMO1-YPet FRET cleavage. 360,000 tested, 0.21% active. inhibition, % at 10 µM;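 active = inhibition at least 30% at 10 µM, raw YFP signal under a set limit, fluorescence ratio 0.5 to 1.5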;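 note: 0% = enzyme with DMSO and 100% = no enzyme wells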
Target sequence (Q9P0U3 419-644 limits assumed): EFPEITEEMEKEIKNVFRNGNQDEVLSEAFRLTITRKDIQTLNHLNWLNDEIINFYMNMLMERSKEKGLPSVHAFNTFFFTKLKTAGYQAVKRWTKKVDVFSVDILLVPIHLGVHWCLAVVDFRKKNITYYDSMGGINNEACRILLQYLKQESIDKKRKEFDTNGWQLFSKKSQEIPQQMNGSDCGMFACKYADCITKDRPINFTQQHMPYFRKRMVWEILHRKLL
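Test system: human SENP1 catalytic domain; medium: Tris pH 8 buffer plus EDTA, NaCl, BME, BSA, NP40, catalase; incubation: 50 min reaction at room temperature; technique: FRET, CFP and YFP emission; controls: no-enzyme low control and enzyme-plus-DMSO high control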
GRIN3A LBD mod = modulates the human NR3A ligand-binding domain; NR3A LBD differential scanning fluorimetry, Tm shift; 0% = protein alone, 100% = glycine-bound protein; Tm shift relative to glycine control, % at 25 µM; 340,000 tested, 2.5% active;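 active = melting temperature shift of at least 10% of the positive control shift, at one fixed dose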
Arr AP2 block = blocks beta-arrestin peptide binding to AP2 adaptin. 340,000 tested, 0.31% active. AID 504490. inhibition, % at 10 µM. FITC-arrestin peptide / GST-AP2 beads, flow cytometry; AP2 beta2 appendage carries R879A mutation;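 active = inhibition above a set limit, near 3 SD of compounds lacking own fluorescence, cut at about 54% in these data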;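 note: plate controls were DMSO wells for no effect and 5 µM unlabelled arrestin peptide for full effect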
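system = GST-tagged AP2 beta2-adaptin appendage (R879A) on 4 µm glutathione beads | reagent = FITC-labelled arrestin peptide probe, 50 nM final | schedule = compound with beads 12 min RT, then probe 1 h RT | signal = HyperCyt-sampled flow cytometry, FL1 channel, ex 488/em 535 nm | read-out = percent response from loss of bead-bound FITC fluorescence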
FAS TE block = FAS thioesterase (human) inhibition; P49327; recombinant FAS-TE, OMFH fluorogenic substrate, fluorescence endpoint; AID 602261; 360,000 tested, 0.67% active; inhibition, % at 15 µM;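 active = compounds whose normalised, plate-corrected inhibition of enzyme fluorescence in the single-dose primary screen is 50% or more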;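 note: 0% = DMSO with enzyme and 100% = substrate without enzyme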
hiPSC survival = increases survival of single human iPS cells | hiPSC single-cell survival, ATPlite luminescence; 100% = ROCK inhibitor wells, 0% = DMSO | survival enhancement, % at 20 µM | 360,000 tested, 0.044% active; in the data active = survival enhancement above about 18%;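 note: cells exposed to compounds for 16 hours before the ATP read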
H9c2 protect = protects H9c2 cardiomyocytes from peroxide injury. H2O2 injury protection, ATPLite, 2 h. AID 588492. protection from H2O2 cell death, % at 20 µM. 360,000 tested, 0.63% active;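 active = compounds giving at least 50% protection of heart cells from peroxide-induced death in the single-dose screen, raw or plate-pattern-corrected value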;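 note: 0% = DMSO wells with peroxide and 100% = DMSO wells without peroxide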
FAS-TE conf = FAS thioesterase (human) inhibition, confirmation; shares compounds with FAS TE block; recombinant FAS-TE, OMFH fluorogenic substrate, fluorescence; inhibition, % at 15 µM; 2,300 tested, 45% active;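 active = compounds inhibiting the enzyme by at least 50% at 15 µM in any one of the replicates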;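 note: 0% = enzyme with DMSO only and 100% = wells lacking enzyme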
Numbers without * were called inactive; . = no result shown.

SMILES | SENP1 FRET inh | GRIN3A LBD mod | Arr AP2 block | FAS TE block | hiPSC survival | H9c2 protect | FAS-TE conf
C=CCn1c(O)c(N=NC(=S)Nc2ccccc2F)c2cc(S(=O)(=O)N3CCOCC3)ccc21 | 5 | -4 | 50 | 59* | 0 | 16 | 16
CCOc1ccc(NC(=O)c2ccc(S(=O)(=O)N3CCOCC3)cc2)cc1 | 2 | -27 | 37 | 0 | 2 | -2 | .
O=C(/C=C/c1cccc([N+](=O)[O-])c1)N1CCN(S(=O)(=O)c2cccs2)CC1 | -3 | -2 | 9 | 77* | 1 | -5 | 83*
Cn1c(-c2cccc([N+](=O)[O-])c2)cnc1NCc1cccc([N+](=O)[O-])c1 | -1 | 0 | -14 | 55* | -1 | 2 | 28
Cc1cccc(C2Nc3ccccc3C(=O)N2NC(=O)c2ccc([N+](=O)[O-])cc2)n1 (centres undefined) | 1 | -3 | 27 | 53* | 4 | 1 | 62*
COc1ccc(N2C(=O)/C(=C/c3ccc([N+](=O)[O-])cc3)C=C2c2ccccc2)cc1 | -1 | 0 | 2 | 6 | -4 | -6 | .
O=[N+]([O-])c1cc(-c2csc(NCCc3nc4cc(Cl)c(Cl)cc4n3CCCO)n2)ccc1Cl | 4 | -6 | 31 | 75* | 0 | 8 | 72*
O[C@@H]1C[C@H](c2ccc(Cl)cc2)N(CC2CCCCC2)C[C@H]1n1cc(C2CC2)nn1 | -1 | . | . | 3 | 0 | -5 | .
O=C(Nc1ccccc1N1CCOCC1)c1cc(-c2ccncc2)nc2ccccc12 | 7 | -2 | 0 | 3 | 0 | 40 | .
CC(=O)Nc1cc(-c2cccc(NS(C)(=O)=O)c2)cn2c(-c3ccc(F)c(Cl)c3)cnc12 | -3 | . | . | 17 | 2 | 24 | .
CC1CCc2c(sc3nc(CN4CCN(S(=O)(=O)c5ccccc5[N+](=O)[O-])CC4)[nH]c(=O)c23)C1 (centres undefined) | 2 | 2 | -4 | 91* | 2 | -6 | 50*
COc1ccc(-c2nc3ccc(Cl)cn3c2Cc2cccc(F)c2)cc1OC | 30 | . | . | 6 | 2 | 7 | .
CCNc1nc(OC)nc(SCC(N)=O)n1 | 2 | 0 | -3 | -3 | -2 | -4 | .
CC(C)(C)N1C(=O)[C@H]2[C@@H](c3ccc(Br)cc3)N3C(=O)N(c4cccc(F)c4)C(=O)[C@@]3(Cc3ccccc3)[C@H]2C1=O | 2 | -4 | 11 | 92* | -3 | -1 | 36*
CC1(C(=O)Nc2cccc3cccnc23)CCN1Cc1cccc2c1OCO2 (centres undefined) | 1 | . | . | 20 | -4 | 0 | .
O=C(CC1C[C@H](C(=O)N2CCOCC2)[C@@]2(CCC3CCCC3)c3[nH]c4ccccc4c3CCN2C1=O)NCc1ccco1 (some centres undefined) | 0 | -3 | 4 | 84* | 1 | -3 | 92*
CCOC(=O)C1(C)CCCN(C(=O)Cc2ccc3ccccc3c2)C1 (centres undefined) | 2 | . | . | -4 | 2 | 1 | .
CCC1OC(C(C)C)Cc2[nH][nH]c(=O)c21 (centres undefined) | 1 | . | . | -11 | 0 | . | .
COc1ccc2c(c1)c(CC(=O)Nc1ccc(C(C)=O)cc1)c(C)n2C(=O)c1ccc(Cl)cc1 | 1 | 10 | 8 | 54* | -2 | -7 | 30
O=C(CC1C[C@H](C(=O)N2CCOCC2)[C@@]2(CCC3CCCC3)c3[nH]c4ccccc4c3CCN2C1=O)NCC12CC3CC(CC(C3)C1)C2 (some centres undefined) | 1 | 1 | -3 | 89* | -1 | -4 | 34
COc1ccc(N2C(=O)C3C4c5ccccc5C(C=Nc5ccc(C)cc5C)(c5ccccc54)C3C2=O)cc1 (centres undefined) | -1 | 6 | -3 | 56* | 0 | -6 | 0
O=S1(=O)CC(N2CCN(CC3CC3)CC2)CN1Cc1cn(Cc2ccccc2C(F)(F)F)nn1 (centres undefined) | -3 | . | . | -10 | 0 | 2 | .
C[C@@H](NC(=O)[C@@H]1CCCN1C(=O)[C@@H]1CCCN1C(=O)c1ccccc1)c1ccccc1 | 2 | . | . | -9 | -1 | . | .
Cc1ccc(NC(=S)N=Nc2c(O)n(C)c3ccc(S(=O)(=O)N4CCOCC4)cc23)cc1 | 6 | -11 | 6 | 59* | -3 | 38 | 27
Cc1cccc(NCc2nc3ccccc3n2C)c1 | 1 | -4 | -7 | 1 | 0 | -5 | .
SMILES | SENP1 FRET inh | GRIN3A LBD mod | Arr AP2 block | FAS TE block | hiPSC survival | H9c2 protect | FAS-TE conf
CC(=O)c1ccc(NC(=O)c2ccc(S(=O)(=O)N3CCCC3)cc2)cc1 | 2 | 3 | 17 | 0 | 1 | 6 | .
CCCCOc1ccc(C(=O)N/C(=C\c2cccc([N+](=O)[O-])c2)C(=O)OCCC)cc1 | 1 | 0 | 5 | 12 | 0 | -12 | .
COc1cc(NC(=O)c2cc3nc(-c4ccccc4)cc(-c4ccccc4)n3n2)cc(OC)c1OC | 0 | -22 | -25 | 52* | -1 | 80* | 6
N#Cc1c(-c2ccccc2)c(-c2ccccc2)nn(CC(=O)NNC(=O)Nc2ccccc2)c1=O | -2 | -1 | 1 | 43 | -1 | -6 | .
COc1ccc(S(=O)(=O)Nc2ccc(F)c(F)c2)cc1Cl | 0 | -3 | 4 | 8 | 0 | -12 | .
COc1cccc(NC(=S)N2CCc3cc(OC)c(OC)cc3C2COc2ccc3c(C)cc(=O)oc3c2)c1 (centres undefined) | -1 | -3 | 20 | 58* | 0 | 7 | 7
O=C(c1cc(C2CC2)on1)N1CCCC(N2CCN(c3cccc(C(F)(F)F)c3)CC2)C1 (centres undefined) | 1 | 1 | 3 | 14 | -1 | 1 | .
COc1ccc(C(=O)O/N=C(\N)c2ccncc2)cc1OC | 1 | -1 | -3 | -20 | 1 | -2 | .
O=C1/C(=C/c2ccc(O)c([N+](=O)[O-])c2)SC(=S)N1Cc1ccccc1 | 38* | 498* | -1 | 86* | 2 | -10 | 11
CN1C(=O)/C(=C/c2cc(N=Nc3ccccc3)ccc2O)SC1=S | 7 | 372* | 5 | 58* | 0 | -19 | 14
O=C(Nc1cccc(Cl)c1)c1csc([C@H]2C[C@H](O)[C@@H](CO)O2)n1 | 0 | . | . | -11 | 2 | -6 | .
Cc1ccc(C(=O)NCCCc2ccccc2)c(Cl)c1 | 3 | -3 | 11 | 15 | 1 | 3 | .
COc1cc(OC)c(N2CC(C(=O)NCCC3=CCCCC3)CC2=O)cc1Cl (centres undefined) | 3 | 1 | 8 | 61* | 2 | 0 | 67*
